Compound activity from PubChem.
KCNK9 block: human KCNK9 channel inhibition; Q9NPC2; HEK293 KCNK9, FluxOR thallium flux fluorescence; active compounds read low; B-score at 10 µM; 310,000 compounds, 1.2% hits;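 active means ratio B-score over 3 SD below the library mean, with starting fluorescence within 5 SD of its mean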;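 further: negative B-score means less thallium flux so channel inhibition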
Kir21 block: Kir2.1 (mouse) channel inhibition. P35561. HEK293-Kir2.1, FluxOR thallium flux fluorescence; active compounds read low. B-score at 10 µM. 310,000 compounds, 0.85% hits;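 active means fluorescence ratio B-score at or below minus 3 SD of library scores, with starting-brightness B-score within 2 SD, cut at about -4.2 in these data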;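 further: channel flux triggered by added potassium and thallium sulfate stimulus; B-score of peak minus minimum fluorescence over baseline after thallium stimulus; more negative B-score means stronger Kir2.1 block with less thallium influx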
KCNQ1 act: potentiators or activators of human KCNQ1 potassium channel; 310,000 compounds, 0.35% hits; AID 2648; P51787; CHO-K1 KCNQ1, thallium flux FluxOR fluorescence; active compounds read high; B-score at 10 µM;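 active means fluorescence ratio B-score, a plate-corrected score, at least three library SD, with initial intensity B-score within 5 SD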
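System: Stable KCNQ1 CHO-K1 line | Incubation: 90 min dye loading and 20 min compound exposure, both at room temperature | Measure: Ratio B score | Medium: Assay buffer for compound exposure, DMSO matched across wells | Compound dosing: Single-concentration screen | Probe or stimulus: K+/Tl+ depolarizing stimulus | Measured by: Kinetic FluxOR fluorescence, 10 s baseline plus 110 s post-stimulus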
KCNK3 block: human KCNK3 channel inhibition, primary screen | O14649 | CHO-KCNK3 thallium flux, FluxOR fluorescence; active compounds read low | B-score at 10 µM | 340,000 compounds, 0.84% hits;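 active means B-score under library mean minus 4 SD, starting fluorescence ratio at most library mean plus 5 SD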;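 further: more negative B-score means stronger inhibition of thallium flux through KCNK3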
hERG rescue: compounds protecting human hERG from proarrhythmic drug block. CHO-hERG, FluxOR thallium flux, dofetilide IC70 present. activation (rescue from dofetilide block), less the hit threshold, % at 10 µM. 310,000 compounds, 0.51% hits. AID 1511;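 active means activation above the mean of controls blocked by dofetilide plus 5 SD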;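 further: thallium influx through hERG after potassium depolarization seen as dye fluorescence rise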
Target sequence (Q12809 whole entry, looked up): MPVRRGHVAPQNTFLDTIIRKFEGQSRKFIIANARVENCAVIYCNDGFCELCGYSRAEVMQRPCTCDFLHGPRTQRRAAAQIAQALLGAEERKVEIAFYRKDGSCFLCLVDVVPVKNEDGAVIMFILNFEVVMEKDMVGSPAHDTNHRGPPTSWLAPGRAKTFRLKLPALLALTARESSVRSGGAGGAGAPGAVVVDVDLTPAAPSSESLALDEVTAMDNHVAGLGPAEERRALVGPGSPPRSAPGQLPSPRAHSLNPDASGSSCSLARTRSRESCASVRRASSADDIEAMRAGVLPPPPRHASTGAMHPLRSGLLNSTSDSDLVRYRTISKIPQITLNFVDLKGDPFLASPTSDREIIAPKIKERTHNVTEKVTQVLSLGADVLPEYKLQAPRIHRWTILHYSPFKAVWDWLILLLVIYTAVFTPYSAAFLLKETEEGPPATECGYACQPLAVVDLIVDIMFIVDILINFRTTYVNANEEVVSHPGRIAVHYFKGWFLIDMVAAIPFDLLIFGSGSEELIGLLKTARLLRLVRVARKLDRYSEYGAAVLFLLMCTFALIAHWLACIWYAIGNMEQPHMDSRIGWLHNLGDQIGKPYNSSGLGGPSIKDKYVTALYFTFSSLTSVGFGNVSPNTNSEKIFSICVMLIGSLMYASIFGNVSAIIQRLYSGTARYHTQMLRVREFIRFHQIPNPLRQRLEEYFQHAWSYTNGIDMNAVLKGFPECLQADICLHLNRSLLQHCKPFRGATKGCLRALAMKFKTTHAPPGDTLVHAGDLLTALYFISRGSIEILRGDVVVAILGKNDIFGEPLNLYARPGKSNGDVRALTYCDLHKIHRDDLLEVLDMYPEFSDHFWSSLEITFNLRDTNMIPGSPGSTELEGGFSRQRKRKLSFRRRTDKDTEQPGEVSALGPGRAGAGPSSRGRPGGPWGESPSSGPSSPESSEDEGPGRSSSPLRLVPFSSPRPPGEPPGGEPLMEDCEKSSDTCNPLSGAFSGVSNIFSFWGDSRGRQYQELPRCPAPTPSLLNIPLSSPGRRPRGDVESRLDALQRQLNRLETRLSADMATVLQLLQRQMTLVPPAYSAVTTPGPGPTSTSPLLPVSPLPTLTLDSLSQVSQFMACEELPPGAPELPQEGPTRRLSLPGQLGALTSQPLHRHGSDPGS
KCNQ1 block: human KCNQ1 channel inhibition. AID 2642. CHO-K1 KCNQ1, FluxOR thallium flux fluorescence; active compounds read high. 310,000 compounds, 1.3% hits. B-score at 10 µM;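 active means compounds whose thallium flux B-score, printed positive for inhibition, exceeds three library SD while starting fluorescence stays within three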;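 further: channel opened by potassium depolarization with thallium stimulus after 20 min compound exposure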
Each line names hits and unclear results; the compound was inactive in the other large screens. In the library only some 3.7% were active in any assay of this set; here they are far more common.

C=CCN1C(=O)S/C(=C/c2ccc(Sc3nc4ccccc4[nH]3)o2)C1=O	KCNQ1 block 6
Cc1nc(C(=O)N2CCCC(Nc3ccc(C)c(C)c3)C2)cs1 (centres undefined)	none
Cc1ccccc1CC(=O)NC1CCN(Cc2ccccc2)CC1	hERG rescue 8.2
COc1ccc(S(=O)(=O)N2CCCCCC2)cc1C(=O)N(C)Cc1cccs1	none
CC(C)C(C)NC(=O)COn1nnc2ccc(S(=O)(=O)N3CCOCC3)cc21 (centres undefined)	none (no result: KCNK9 block, Kir21 block, KCNQ1 act, hERG rescue, KCNQ1 block)
CCN(CC(=O)NCc1ccc(Cl)cc1)C(=O)c1cc(S(=O)(=O)NCc2ccccc2)ccc1C	none
O=S(=O)(Nc1nc2ccccc2nc1Nc1ccc2c(c1)OCCO2)c1cccs1	KCNQ1 block 12
COc1ccc2nc(SCC(=O)NCC(F)(F)F)[nH]c2c1	hERG rescue 5.2
CN(C)C(=O)C(CCN1CCC(O)(c2ccc(Cl)cc2)CC1)(c1ccccc1)c1ccccc1	Kir21 block -4.9
COc1ccc(C[C@H]2CN3C(=NC[C@@H]3Cc3ccccc3)N2CCNC(=O)c2ccc(C)c(Br)c2)cc1	Kir21 block -4.25, KCNQ1 block 9
Cc1cccn2c(=O)c3cc(C(=O)NC4CCCCC4)c(=N)n(Cc4ccccc4)c3nc12	KCNQ1 block 7
O=C(CN1C(=O)NC2(CCCc3ccccc32)C1=O)Nc1cc(F)ccc1F (centres undefined)	none
CC(C)Oc1ccc(S(=O)(=O)N2CCCCC2)cc1NC(=O)C1CSC2(C)CCC(=O)N12 (centres undefined)	none
CCOC(=O)C1=C(C)N=C2c3ccccc3C(=O)C2C1c1ccc(Cl)cc1 (centres undefined)	KCNK9 block -8.01, KCNK3 block -10.3
Cc1[nH]c2ccccc2c1C(=O)C(C)OC(=O)c1ccccc1NCCO (centres undefined)	none
Cc1cccc(NC(=O)CN2C(=O)S/C(=C\c3ccc(-c4cccc(C(=O)O)c4C)o3)C2=O)c1	hERG rescue 21
Cc1c(-c2ccccc2)oc2c(C(=O)N3CCN(c4ccc([N+](=O)[O-])cc4)CC3)cccc2c1=O	KCNK9 block -7.06
COc1cc(CNC2CCCC2)cc(Cl)c1OCc1ccc(F)cc1	Kir21 block -5.04
O=C1C[C@H]2[C@H](CO)[C@@H](OC(=O)c3ccc(-c4ccccc4)cc3)C[C@H]2O1	none
C#CCOCCOCCOCCNc1nc(N2CCN(C(=O)C([C@@H](C)CC)n3cc(C(N)COC(=O)C(F)(F)F)nn3)CC2)nc(N2CCN(C(=O)C([C@@H](C)CC)n3cc(C(N)CC(C)C)nn3)CC2)n1 (some centres undefined)	none (no result: KCNK3 block)
CC[n+]1ccc(/C=C/c2ccc(N(C)C)cc2)c2ccccc21	KCNK3 block -9.9 (no result: KCNK9 block, Kir21 block, KCNQ1 act, hERG rescue, KCNQ1 block)
O=C(CSc1ccc(F)cc1)Nc1ccccc1N1CCOCC1	Kir21 block -13
COc1ccc(-c2nnc(SCC(=O)c3ccc(C)o3)o2)cc1	none
Cc1cccc(NC(=S)NC(C)C(c2cccs2)N2CCN(C)CC2)c1C (centres undefined)	none
Cc1ccc(-c2n[nH]c(=S)nc2-c2ccc(C)cc2)cc1	hERG rescue 6.7
CCN(CC)CCOC(=O)C(Cc1ccco1)Cc1cccc2ccccc12 (centres undefined)	Kir21 block -7.5
CCCCCC(=O)Nc1cc(S(=O)(=O)N2CCOCC2)ccc1N1CCN(C)CC1	none
CCCNC(=O)c1csc(Nc2cccc3ccccc23)n1	KCNK9 block -8
COc1ccc(CNCC(O)COc2ccc(C(C)(C)c3ccccc3)cc2)cc1 (centres undefined)	Kir21 block -5.7
COc1ccc(CNCCC(c2ccc(OC(C)C)cc2)C(C)C)cc1OC (centres undefined)	none
N#Cc1ccc(CSc2nnc(Cc3cccs3)n2Cc2ccco2)cc1	Kir21 block -6.07
CC(C)(C)c1ccc(Oc2ccc(N)cn2)cc1	KCNQ1 act 21
Cc1cc(-c2nn(-c3ccccc3F)cc2CN2CCN(c3ccncc3)CC2)c(C)s1	Kir21 block -4.5
C=C(C)Cn1c(CCNC(=O)CC)nc2ccccc21	none
OC(COCc1ccccc1)CN1CCc2ccccc2C1 (centres undefined)	none
COc1ccc(C(CCNCc2ccc(N(C)C)cc2)C(C)C)cc1 (centres undefined)	Kir21 block -5
NC(=O)c1cccnc1Nc1cccc([N+](=O)[O-])c1	hERG rescue 9.4
CC(C)c1ccc(NC(=O)Cn2c(=O)oc3cccnc32)cc1	none
CCOc1ccc2[nH]c(C(=O)N/N=C/c3ccccc3OC)cc2c1	KCNK9 block -7.9
Cc1ccccc1OCCNc1cc(N2CCNCC2)ccc1[N+](=O)[O-]	Kir21 block -8.1 (no result: KCNK3 block)
CCc1ccc(/C=c2\s/c(=C\C(=O)C(C)(C)C)[nH]c2=O)cc1	none
CC(C)(C)C(=O)NNC(=O)c1cc(C(C)(C)C)nn1Cc1ccccc1	none
O=C(O)CCCNC(=O)/C(=C\c1ccc(Cl)cc1)NC(=O)c1ccc(Br)cc1	none
O=C(Nc1cscc1S(=O)(=O)c1ccc(Cl)cc1)c1ccccc1Cl	none
CN(C(=O)COc1ccccc1C(=O)NCCOc1ccccc1)c1ccccc1	Kir21 block -7.5
Fc1ccc(-c2csc(=S)[nH]2)cc1	KCNQ1 act 35, hERG rescue 48.3
Cc1ccc(-n2c(=O)c3sccc3n(CC(=O)N3CCCC3)c2=O)cc1	none
CCC(C)(C)n1nnnc1C(c1ccncc1)N1CCN(c2cccc(OC)c2)CC1 (centres undefined)	none
COc1ccccc1NS(=O)(=O)c1ccc(C)c(NC(=O)c2c(C)noc2C)c1	none (no result: KCNK9 block, Kir21 block, KCNQ1 act, hERG rescue, KCNQ1 block)
Cc1ncc(S(=O)(=O)c2ccc(Cl)cc2)c(-c2ccccc2)n1	Kir21 block -4.8
Nc1ccc(C(=O)N2CCN(S(=O)(=O)/C=C/c3ccccc3)CC2)cc1[N+](=O)[O-]	none
C[n+]1cn(Cc2ccc(C#N)cc2)c2ccccc21	none
COC(=O)C1=C(C)N(Cc2ccc(C)cc2)C(=O)/C1=C\c1cc(OC)c(OC)c(OC)c1	KCNK9 block -6.6
Cc1ccc(SCc2ccc(C(=O)Nc3ccccc3C(=O)NC(C)C)cc2)cc1	none
COc1ccc(NC(=O)c2oc3ccccc3c2NC(=O)C(C)(C)C)cc1	none
CC(=O)c1ccc(N2CCN(c3ncccn3)CC2)cc1	none
CC(=O)c1c(C)nn(-c2ccccc2)c1C	none
CC12CCC(C(=O)N(c3nccs3)C1=O)C2(C)C (centres undefined)	none (no result: KCNK9 block, Kir21 block, KCNQ1 act, hERG rescue, KCNQ1 block)
CCOc1ccc2ccccc2c1CNCCc1ccc(S(N)(=O)=O)cc1	Kir21 block -4.4
Cc1ccc(/C=C2\SC(=S)N(/N=C/c3cc([N+](=O)[O-])ccc3O)C2=O)o1	KCNQ1 block 6
COc1ccc(CN2CCC(C(=O)c3ccc(Cl)cc3)CC2)cc1	Kir21 block -9.8
